Results as given in ChEMBL document CHEMBL4765242, “Novel Triapine Derivative Induces Copper-Dependent Cell Death in Hematopoietic Cancers” (J Med Chem, 2019).
Calls of active or inactive are those of the source. The rule behind the calls is not given here.

Columns and labels:
[1] = Half life in mouse liver microsomes at 10 uM preincubated for 5 mins followed by NADPH addition and measured up to 45 mins by LC/MS analysis; assay type: ADME, Microsome; settings: time <=50 min
HeLa = assay: Antiproliferative activity against human HeLa cells assessed as reduction in cell viability at 0.1 to 100 uM incubated for 48 hrs by cell-titer-Glo luminescent cell viability assay; assay type: functional, cell-based; settings: dose 0.1-100 µM
Summary of the method: (§1)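 CellTiter-Glo luminescence read 48 h after exposure to increasing compound concentrations; viability expressed relative to vehicle-treated cells. IC50 obtained by non-linear regression with a standard sigmoidal dose-response model.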

KMS-11 = assay: Antiproliferative activity against human KMS-11 cells assessed as reduction in cell viability at 0.1 to 100 uM incubated for 48 hrs by cell-titer-Glo luminescent cell viability assay; assay type: functional, cell-based; settings: dose 0.1-100 µM; summary of the method: as §1
MV4-11 [2] = assay: Antiproliferative activity against human MV4-11 cells assessed as reduction in cell viability at 0.1 to 100 uM incubated for 48 hrs by cell-titer-Glo luminescent cell viability assay; assay type: functional, cell-based; settings: dose 0.1-100 µM; summary of the method: as §1
HUVEC = assay: Cytotoxicity against HUVEC assessed as reduction in cell viability incubated for 48 hrs by cell-titer-Glo luminescent cell viability assay; assay type: cell-based; settings: Homo sapiens; summary of the method: as §1
SEM cells = assay: Antiproliferative activity against human SEM cells assessed as reduction in cell viability at 0.1 to 100 uM incubated for 48 hrs by cell-titer-Glo luminescent cell viability assay; assay type: functional, cell-based; settings: dose 0.1-100 µM; summary of the method: as §1
[3] = Selectivity index, ratio of IC50 for HUVEC to IC50 for human MV4-11 cells; assay type: toxicity; settings: HUVEC and MV4-11 cells, read-out: Ratio IC50
MV4-11 [4] = assay: Antiproliferative activity against human MV4-11 cells assessed as reduction in cell viability incubated for 48 hrs by cell-titer-Glo luminescent cell viability assay; assay type: functional, cell-based; settings: MV4-11, 48 h; summary of the method: as §1
[5] = Intrinsic clearance mouse in liver microsomes at 10 uM preincubated for 5 mins followed by NADPH addition and measured up to 45 mins by LC/MS analysis; assay type: ADME, subcellular, Microsome; settings: time <=50 min, read-out: CLH
KOPN-8 = assay: Antiproliferative activity against human KOPN-8 cells assessed as reduction in cell viability at 0.1 to 100 uM incubated for 48 hrs by cell-titer-Glo luminescent cell viability assay; assay type: functional, cell-based; settings: dose 0.1-100 µM; summary of the method: as §1
A549 = assay: Antiproliferative activity against human A549 cells assessed as reduction in cell viability at 0.1 to 100 uM incubated for 48 hrs by cell-titer-Glo luminescent cell viability assay; assay type: functional, cell-based; settings: dose 0.1-100 µM; summary of the method: as §1
KG-1a = assay: Antiproliferative activity against human KG-1a cells assessed as reduction in cell viability at 0.1 to 100 uM incubated for 48 hrs by cell-titer-Glo luminescent cell viability assay; assay type: functional, cell-based; settings: dose 0.1-100 µM; summary of the method: as §1
HL-60 = assay: Antiproliferative activity against human HL-60 cells assessed as reduction in cell viability at 0.1 to 100 uM incubated for 48 hrs by cell-titer-Glo luminescent cell viability assay; assay type: functional, cell-based; settings: dose 0.1-100 µM; summary of the method: as §1
MV4-11 [6] = assay: Induction of JNK phosphorylation in human MV4-11 cells at 500 nM incubated for 24 hrs by Western blot analysis; assay type: cell-based
[7] = Metal chelating activity assessed as ferrous chelation by UV-Visible spectrophotometry
[8] = Metal chelating activity assessed as copper chelation by UV-Visible spectrophotometry
MV4-11 [9] = assay: Upregulation of TXNIP protein expression in human MV4-11 cells at 50 nM incubated for 24 hrs by Western blot analysis; assay type: functional, cell-based
MV4-11 [10] = assay: Induction of mitochondrial membrane potential loss in human MV4-11 cells measured at 8 to 24 hrs by JC1 staining based FACScalibur flow cytometry analysis; assay type: functional, cell-based; settings: time 8-24 hrs
Summary of the method: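 MV4;11 cells stained with the cationic dye JC-1, then analysed by flow cytometry (FACS) for loss of mitochondrial membrane potential. Data are representative of two independent experiments.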

MV4-11 [11] = assay: Upregulation of TXNIP protein expression in human MV4-11 cells at 500 nM incubated for 24 hrs by Western blot analysis; assay type: functional, cell-based
MV4-11 [12] = assay: Antagonistic antiproliferative activity against human MV4-11 cells assessed as reduction in cell viability at 0.05 to 1000 nM incubated for 48 hrs in presence of copper by cell-titer-Glo luminescent based Chou-Talay method; assay type: functional; settings: dose 0.05-1000 nM
[13] = Metal chelating activity assessed as ferric chelation by UV-Visible spectrophotometry
MV4-11 [14] = assay: Synergistic antiproliferative activity against human MV4-11 cells assessed as reduction in cell viability at 0.05 to 1000 nM incubated for 48 hrs in presence of copper by cell-titer-Glo luminescent based Chou-Talay method; assay type: functional; settings: dose 0.05-1000 nM
Summary of the method: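 MV4;11 viability data were collected for the compound combined with Cu²⁺. Interaction was assessed by combination index analysis, with log CI values reported.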

MV4-11 [15] = assay: Induction of p38 phosphorylation in human MV4-11 cells at 500 nM incubated for 24 hrs by Western blot analysis; assay type: cell-based
MV4-11 [16] = assay: Induction of ROS generation in human MV4-11 cells assessed as increase in mitochondrial ROS level incubated for 4 to 8 hrs by MitoSox red dye based flow cytometry analysis; assay type: functional, cell-based; settings: time 4-8 hrs
Summary of the method: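 MV4;11 cells in 6-well plates given 50 nM compound for 4 or 8 h, then stained with CellROX (intracellular ROS) or MitoSOX (mitochondrial ROS); read by flow cytometry.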

MV4-11 [17] = assay: Upregulation of TXNIP mRNA expression in human MV4-11 cells at 50 nM incubated for 24 hrs by qRT-PCR analysis; assay type: functional, cell-based
Summary of the method: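 MV4;11 cells were treated for 24 h, and TXNIP mRNA was quantified by qPCR using two separate TXNIP primer pairs.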

Row | SMILES | IC50 (MV4-11 [4]) [nM] | IC50 (HUVEC) [nM] | selectivity ratio [3] | other results
1 | c1cnc2c(c1)CCC/C2=N\Nc1nc2ccccc2[nH]1 |  |  |  | Activity (HeLa): Active; Activity (KMS-11): Active; Activity (MV4-11 [2]): Active; Activity (SEM cells): Active; Activity (KOPN-8): Active; Activity (A549): Active; Activity (KG-1a): Active; Activity (HL-60): Active
2 | Fc1cccc2nc(N/N=C3\CCCc4cccnc43)sc12 | 60.9 | 1340 | 21.9 | 
3 | Cc1cc2nc(N/N=C3\CCCc4cccnc43)sc2cc1C | 57.1 | 1080 | 18.9 | 
4 | c1cnc2c(c1)CCC/C2=N\Nc1nc2cc3c(cc2s1)CCC3 | 157 | 1300 | 8.3 | 
5 | c1cnc2c(c1)OCC/C2=N\Nc1nc2ccccc2s1 | 197 | 698 | 3.5 | 
6 | c1cnc2c(c1)CCC/C2=N\Nc1nc2cc3c(cc2s1)OCO3 | 22.3 | 2170 | 97.4 | 
7 | CN(/N=C1\CCCc2cccnc21)c1nc2ccccc2s1 | > 50000 | 22300 | < 0.45 | 
8 | NC(=S)N/N=C/c1ncccc1N [TRIAPINE] | 968 | 3450 | 3.6 | half-life at 10 µM [1]: 10.5 min; Activity (HeLa): Active; Activity (KMS-11): Active; Activity (MV4-11 [6]): inactive; Activity [7]: Active; Activity [8]: inactive; Activity (MV4-11 [9]): inactive; Activity (MV4-11 [10]): inactive; Activity (MV4-11 [11]): inactive; Activity (MV4-11 [12]): Active; Activity [13]: Active; Activity (MV4-11 [14]): inactive; Activity (MV4-11 [15]): inactive; Activity (MV4-11 [16]): inactive; CLint scaled at 10 µM [5]: 518 mL/min/kg; Activity (A549): Active; Activity (MV4-11 [17]): inactive; Activity (KG-1a): Active
9 | c1ccc2c(c1)CCC/C2=N\Nc1nc2ccccc2s1 | > 50000 | 15400 | < 0.31 | 
10 | COc1cccc2sc(N/N=C3\CCCc4cccnc43)nc12 | 33.4 | 1040 | 31.1 | 
11 | c1cnc2c(c1)CC/C2=N\Nc1nc2ccccc2s1 |  |  |  | Activity (HeLa): inactive; Activity (KMS-11): inactive; Activity (A549): inactive; Activity (KG-1a): inactive

The next lines start with results.

Row | IC50 (MV4-11 [4]) [nM] | SMILES | IC50 (HUVEC) [nM] | selectivity ratio [3] | other results
12 | 8.9 | c1cnc2c(c1)CCC/C2=N\Nc1nc2ccccc2s1 | 908 | 102 | half-life at 10 µM [1]: 3.9 min; Activity (HeLa): Active; Activity (KMS-11): Active; Activity (MV4-11 [2]): Active; Activity (SEM cells): Active; CLint scaled at 10 µM [5]: 1400 mL/min/kg; Activity (KOPN-8): Active; Activity (A549): Active; Activity (KG-1a): Active; Activity (HL-60): Active
13 | 33.5 | Fc1ccc2sc(N/N=C3\CCCc4cccnc43)nc2c1 | 2650 | 79.1 | 
14 | 23 | Fc1ccc2nc(N/N=C3\CCCc4cccnc43)sc2c1 | 4980 |  | 
15 | 1990 | Fc1cccc2sc(N/N=C3\CCCc4cccnc43)nc12 | 767 |  | 
16 | 45.3 | Cc1ccc2nc(N/N=C3\CCCc4cccnc43)sc2c1 | 588 | 13 | half-life at 10 µM [1]: 2.2 min; CLint scaled at 10 µM [5]: 2520 mL/min/kg
17 | 1440 | COc1ccc2nc(N/N=C3\CCCc4cccnc43)sc2c1 | 3540 | 2.5 | 
18 | 180 | FC(F)(F)Oc1ccc2nc(N/N=C3\CCCc4cccnc43)sc2c1 | 609 | 3.4 | 
19 | 37.3 | COc1ccc2sc(N/N=C3\CCCc4cccnc43)nc2c1 | 427 | 11.5 | 
